SKN-1 block – C. elegans SKN-1 inhibition | inhibition, % at 21.8 µM | C. elegans VP596 Pgst-4::GFP/RFP ratio, acrylamide-induced, 24 h | AID 624304 | 360,000 compounds, 0.49% hits;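 active means interference check ratio from 0.5 to 1.5 plus GFP to RFP signal ratio inhibition reaching or exceeding a fixed threshold, cut at about 30% in these data, passing the limit was not always enough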
SUMO1 PPI mod – SUMO1-SIM interaction modulation. SUMO1 binding to a labelled peptide, TR-FRET, 1 h. inhibition, % at 20 µM. 360,000 compounds, 0.33% hits. P63165; in the data active means inhibition above about 37%
CSN inh – CSN deneddylation inhibition | Q92905 | Purified CSN, SCF-Nedd8-OG deneddylation, fluorescence polarization | inhibition, % at 12.5 µM | 360,000 compounds, 0.38% hits | AID 651999;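 active means pattern-corrected inhibition above about 35%, with an unprinted fluorescence ratio check between 0.5 and 1.5, limit read from the data, passing the limit was not always enough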;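 further: 0% = enzyme with substrate and 100% = substrate without enzyme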
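Detection – fluorescence polarization · System – HEK293T-derived human Csn5 enzyme · Controls – substrate-only high control, full reaction low control · Timing – 90 min, room temperature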
Rpn11 block – Rpn11 (human) deubiquitinase inhibition | 360,000 compounds, 0.59% hits | human 26S proteasome, Ub4-pepOG fluorescence polarization; 20S core pre-blocked with epoxomicin | AID 588493 | inhibition, % at 20 µM | O00487;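 active means inhibition at 20 µM, scaled to each plate's controls, above about 33%, limit read from the data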
MT1-MMP act inh – MT1-MMP (human) activation inhibition. P50281. HT1080 RFP-PRO-GFP cells, GFP/RFP ratio fluorescence, overnight; percent of plate control window, DMSO zero. GFP/RFP ratio change, % at 20 µM. 360,000 compounds, 0.061% hits. AID 651647;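 active means GFP/RFP ratio change of at least 30% with cell ATP level not reduced by more than half and red fluorescence within 50% of control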
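Assay system: RFP-PRO-GFP reporter HT1080 cells; read-out basis: GFP/RFP fluorescence ratio; benchmarks: DMSO wells and RFP-L50D-GFP cells; doses: 20 µM single dose, 1% DMSO; schedule: overnight cell settling, then overnight compound exposure, 37 °C, 5% CO2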
DNMT1 block – blocks human DNA methyltransferase DNMT1; P26358; DNMT1 molecular beacon, Hinp1I cleavage, fluorescence; inhibition (reported as % activation of signal), % at 10 µM; 360,000 compounds, 0.83% hits; in the data active means inhibition above about 50%
Target sequence (P26358 504-1616 limits assumed): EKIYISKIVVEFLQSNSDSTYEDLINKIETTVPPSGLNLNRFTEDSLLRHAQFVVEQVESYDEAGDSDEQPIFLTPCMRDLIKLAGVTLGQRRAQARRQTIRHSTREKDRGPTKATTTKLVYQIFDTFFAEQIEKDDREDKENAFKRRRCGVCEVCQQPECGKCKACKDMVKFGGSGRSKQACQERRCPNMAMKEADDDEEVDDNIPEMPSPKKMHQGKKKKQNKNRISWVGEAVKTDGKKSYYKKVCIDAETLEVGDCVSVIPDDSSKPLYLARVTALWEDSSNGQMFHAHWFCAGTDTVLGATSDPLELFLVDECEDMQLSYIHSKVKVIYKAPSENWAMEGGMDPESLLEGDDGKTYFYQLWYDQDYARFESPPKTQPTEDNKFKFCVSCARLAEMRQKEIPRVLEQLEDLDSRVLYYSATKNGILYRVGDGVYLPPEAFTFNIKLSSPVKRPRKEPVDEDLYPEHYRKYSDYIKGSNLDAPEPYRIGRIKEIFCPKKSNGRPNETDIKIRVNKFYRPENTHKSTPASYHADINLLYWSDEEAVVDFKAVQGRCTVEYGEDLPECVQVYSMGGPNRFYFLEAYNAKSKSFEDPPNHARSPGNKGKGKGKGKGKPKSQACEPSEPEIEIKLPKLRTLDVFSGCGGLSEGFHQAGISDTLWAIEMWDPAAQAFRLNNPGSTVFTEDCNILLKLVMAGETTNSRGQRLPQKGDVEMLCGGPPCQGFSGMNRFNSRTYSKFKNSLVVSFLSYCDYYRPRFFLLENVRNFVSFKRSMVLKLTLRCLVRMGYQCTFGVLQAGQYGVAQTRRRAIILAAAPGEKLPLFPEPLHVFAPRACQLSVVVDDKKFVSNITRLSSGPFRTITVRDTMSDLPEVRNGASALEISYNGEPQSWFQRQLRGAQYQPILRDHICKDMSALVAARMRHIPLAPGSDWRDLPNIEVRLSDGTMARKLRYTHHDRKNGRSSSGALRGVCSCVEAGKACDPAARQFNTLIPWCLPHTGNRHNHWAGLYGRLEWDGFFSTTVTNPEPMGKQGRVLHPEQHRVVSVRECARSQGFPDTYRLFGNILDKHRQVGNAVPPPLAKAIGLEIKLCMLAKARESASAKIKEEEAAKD
Rpn11 inh conf – Rpn11 inhibition confirmation, single concentration | purified human 26S proteasome, Ub4-pepOG fluorescence polarization; proteasome pretreated with epoxomicin | shares compounds with Rpn11 block | 1,900 compounds, 29% hits | inhibition, % at 20 µM
MMP-2 counter – counter-screen for RPN11 inhibitors: inhibition of human MMP-2; shares compounds with Rpn11 block; inhibition, % at 20 µM; AID 602330; recombinant MMP-2, FRET peptide cleavage fluorescence; 1,900 compounds, 4% hits;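 further: human MMP-2 activated beforehand with APMA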
Thrombin FP – thrombin (bovine) inhibition counter-screen; 1,900 compounds, 13% hits; shares compounds with Rpn11 block; inhibition, % at 20 µM; bovine thrombin cleavage of Ub4-pepOG, fluorescence polarization;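 active means mean inhibition at least 40% at 20 µM, or signal 3 deviations below plate average, so some actives read negative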;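 further: plate controls were thrombin with DMSO for no effect and buffer wells lacking thrombin for full effect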
Numbers without * were called inactive; / = no result given; + = active, no number. In the library only some 2.3% were active in any assay of this set; here they are far more common. Unless noted, no stated cut-off is given here; in the data, active means inhibition above about 40%; inactive means the rest.

SMILES	SKN-1 block	SUMO1 PPI mod	CSN inh	Rpn11 block	MT1-MMP act inh	DNMT1 block	Rpn11 inh conf	MMP-2 counter	Thrombin FP
Cc1ccc(-c2ccc(S(=O)(=O)N3CC(C)OC(C)C3)cc2)cc1 (stereo not drawn)	11.3	0.7	0.6	64.3*	0.9	2.5	-8.0	-1.6	-0.8
COCCN1C(=O)CCC1(C)c1nnnn1Cc1ccccc1 (stereo not drawn)	7.3	7.6	-8.8	/	0.1	/	/	/	/
COCC(=O)Nc1ccc(Br)cc1C	-5.9	-2.0	-3.5	-4.0	-0.1	0.6	/	/	/
CC1Cc2cc(/C=C3/SC(=S)NC3=O)ccc2O1 (stereo not drawn)	-25.7	-10.4	-2.2	17.7	-2.5	-2.1	/	/	/
Cc1nn(C)c(C)c1CNC(=O)c1cnn2c1NC(c1ccccc1)CC2C(F)(F)F (stereo not drawn)	9.2	-2.4	2.6	-3.7	-0.6	3.9	/	/	/
O=C(CCS(=O)(=O)c1ccc(F)cc1)Nc1nccs1	-11.0	2.4	3.0	-5.1	2.4	8.8	/	/	/
CCCCCCCCCCCCCCCC[n+]1ccc(C(N)=O)cc1	19.0	52.4*	3.4	67.2*	1.5	1.1	14.7	-10.4	-18.4
CSc1ccc(Cn2c(C)c(C(=O)NCc3ccc(F)cc3)sc2=O)cc1	11.3	2.4	-3.7	5.8	0.3	-6.8	/	/	/
N=c1c(S(=O)(=O)c2ccccc2)cc2c(=O)n3ccccc3nc2n1C1CCCC1	6.8	-1.7	8.0	78.3*	3.1	-3.7	-12.5	-44.2	-13.3
CCS(=O)(=O)N1N=C(c2ccc(NS(C)(=O)=O)cc2)CC1c1ccccc1 (stereo not drawn)	68.2	-3.5	35.2*	82.0*	-31.9	2.4	153.4*	-20.3	139.2*
Cc1sc2nc(SCC(=O)c3cc(C)n(CC4CCCO4)c3C)n(C(C)C)c(=O)c2c1C (stereo not drawn)	-2.7	5.5	-3.3	122.8*	-0.7	-6.1	-5.8	2.2	-3.4
Cc1ccc(CNc2oc(-c3ccco3)nc2S(=O)(=O)c2ccccc2)cc1	20.9	-0.4	4.6	79.7*	-2.0	-15.6	7.1	20.3	0.4
CCc1ccc(N=Nc2ccc(O)c3[nH]cnc23)cc1	6.3	-26.4	20.6	42.3*	-104.1	9.0	34.3	-25.5	30.8
COc1ccc(-c2ccc3c(c2)S(=O)(=O)c2cccc(C(=O)NC4CCCC4)c2C3=O)cc1OC	1.1	-4.9	8.9	78.5*	1.1	9.9	-13.2	6.1	-7.5
O=C(Nc1cccc(O)c1)N1CCOCC1	-1.8	2.2	-1.7	-4.3	-6.7	0.1	/	/	/
CN1CCN(C(c2ccc(Cl)cc2)c2cc(Cl)c3cccnc3c2O)CC1 (stereo not drawn)	-6.3	-8.4	2.4	45.6*	-17.0	-6.4	43.6*	28.3	-8.3
O=C1C=CC(=O)N1CCNc1ncc(C(F)(F)F)cc1Cl	1.1	-0.5	1.0	-1.9	-9.8	4.5	/	/	/
O=C(NCc1ccccc1)C1C(c2ccccc2)=Nc2ccccc2N1C(=O)c1cccnc1 (stereo not drawn)	4.0	-6.9	-1.1	/	-5.9	/	/	/	/
CC(=O)N(c1ccc2oc(=O)sc2c1)S(=O)(=O)c1cccc2cccnc12	3.6	4.6	2.6	84.9*	6.2	-1.3	8.2	19.3	-9.0
CN(C(=O)COc1ccc2c(-c3ccccc3)cc(=O)oc2c1)C1CCS(=O)(=O)C1 (stereo not drawn)	-8.5	-33.1	0.1	58.3*	0.6	-2.3	5.5	-0.8	7.3
COc1ccc(N(CC(=O)N2CCN(c3ccccc3)CC2)S(=O)(=O)c2ccccc2)cc1	7.2	-2.5	1.0	5.0	-0.8	0.0	/	/	/
Cc1cccc(NC(=O)c2sc3nc(-c4ccccc4)cn3c2C)n1	11.4	0.4	15.2	55.1*	0.0	-5.2	8.6	-29.2	-7.3
CCc1ccc(NC(=O)/C(C#N)=C/c2cc3ccc(C)cc3nc2N2CCOCC2)cc1	-1.7	-2.2	29.7	/	-54.9	4.9	/	/	/
COc1ccc(-n2c(C)cc(/C=C3\SC(=S)NC3=O)c2C)cc1	16.2	-8.7	22.0	44.9*	-21.3	-1.2	34.2	22.4	11.8
N#C/C(=C/C1=C(N2CCOCC2)C(=C/c2ccc(Cl)cc2Cl)/CC1)C(=O)Nc1ccccc1F	80.6	-14.1	31.8	41.6*	17.5	16.9	18.0	-25.4	0.3
SMILES	SKN-1 block	SUMO1 PPI mod	CSN inh	Rpn11 block	MT1-MMP act inh	DNMT1 block	Rpn11 inh conf	MMP-2 counter	Thrombin FP
Cc1cc(/C=C2\SC(=S)NC2=O)cc(C)c1O	0.3	-24.7	33.4	124.4*	-12.5	-1.8	26.0	7.9	18.8
O=C(CCCn1c(=S)[nH]c2ccccc2c1=O)N1CCN(c2cccc(Cl)c2)CC1	-3.2	0.6	9.0	96.2*	-3.5	-5.8	64.3*	64.7*	4.4
CCc1ccccc1OCC(=O)Nc1ccc(N2CCCC2)cc1C	6.9	-39.4	20.1	87.6*	-36.7	53.3*	43.4*	-0.5	29.6
CC1Cc2ccccc2N1C(=O)c1ccc(N2CCCCC2)c([N+](=O)[O-])c1 (stereo not drawn)	1.4	-15.3	0.6	32.8*	10.9	-3.7	-2.8	-3.0	-0.8
CCCNC(=O)C1(C)CCCN(Cc2csc(-c3ccccc3)n2)C1 (stereo not drawn)	10.9	-5.8	-1.5	-2.2	-5.1	6.1	/	/	/
CC1(C(=O)Nc2ccc3c(c2)OCCO3)CSCC(=O)N1C1CC1 (stereo not drawn)	3.2	0.0	0.5	/	4.5	/	/	/	/
COc1ccc(C=C2C(=O)OC(C)(C)OC2=O)cc1OC	5.2	-2.2	-0.8	3.7	4.6	0.1	/	/	/
C=CCn1c(SCC(=O)Nc2ccc(-c3nc4ccc(C)cc4s3)cc2)nnc1-c1ccncc1	2.4	8.8	-11.4	59.7*	3.3	-6.2	1.9	-4.6	1.1
O=C(Nc1nc(-c2ccco2)cs1)c1ccccc1	9.2	21.8	7.7	45.4*	-11.8	1.8	-3.5	11.0	-11.4
CCCNC(=O)C1(C)CCN(C(=O)c2cccc(C(F)(F)F)c2)C1 (stereo not drawn)	32.4	7.6	0.8	1.0	3.9	10.3	/	/	/
CC(C)C[C@@H]1Cc2[nH]c(=S)[nH]c(=O)c2[C@H](C)O1	14.9	-0.4	-1.4	/	2.3	/	/	/	/
O=C1C2C3C=CC(C3)C2C(=O)N1c1cccc(-c2nc3ccccc3o2)c1 (stereo not drawn)	6.9	-2.6	8.1	54.0*	3.7	3.2	13.3	-40.3	-4.6

Compound activity: PubChem BioAssay, Sanford-Burnham Center for Chemical Genomics
